Data: ChEMBL document CHEMBL3124806, “Imidazopyridine-fused [1,3]-diazepinones: synthesis and antiproliferative activity” (Eur J Med Chem, 2014)

Experiments:
[1] = tested on: MDA-MB-435; test: Cytotoxicity against human MDA-MB-435 cells assessed as cell growth at 10 uM after 48 hrs by SRB assay relative to untreated control; format: functional; conditions: MDA-MB-435, 48 h, read-out: Activity
How it was run: (§1)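 NCI-60 one-dose screen: each agent added at 10 µM, cultures incubated 48 h. Endpoint by sulforhodamine B protein-binding dye read spectrophotometrically; growth expressed as percent of untreated control cells.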

[2] = tested on: RPMI-8226; test: Cytotoxicity against human RPMI8226 cells assessed as cell growth at 10 uM after 48 hrs by SRB assay relative to untreated control; format: functional; conditions: RPMI-8226, 48 h, read-out: Activity; how it was run: as §1
[3] = Cytotoxicity against human Hs578T cells assessed as cell growth at 10 uM after 48 hrs by SRB assay relative to untreated control; format: functional; conditions: Hs-578T, read-out: Activity
How it was run: (§2)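 NCI-60 panel screen at a single concentration of 10 μM with 48 h incubation. Cell density measured by sulforhodamine B protein-binding dye and read spectrophotometrically. Growth expressed as percent of untreated control cells.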

[4] = organism: Ovis aries; test: Inhibition of sheep brain tubulin polymerization at 100 uM after 40 mins by DAPI staining-based fluorescence assay
How it was run: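 Microtubular protein was purified from sheep brain by two assembly/disassembly cycles (37 °C/0 °C) in MES buffer (100 mM MES pH 6.6, 1 mM EGTA, 0.5 mM MgCl₂). Compound in DMSO was added to 10 µM tubulin with 10 µM DAPI and incubated 40 min at RT. GTP (1 mM) was then added, and assembly was followed by DAPI fluorescence at 37 °C.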

[5] = tested on: M14; test: Cytotoxicity against human M14 cells assessed as cell growth at 10 uM after 48 hrs by SRB assay relative to untreated control; format: functional; conditions: M14, 48 h, read-out: Activity; how it was run: as §2
[6] = tested on: IGROV-1; test: Cytotoxicity against human IGROV1 cells assessed as cell growth at 10 uM after 48 hrs by SRB assay relative to untreated control; format: functional; conditions: IGROV-1, 48 h, read-out: Activity; how it was run: as §2
[7] = tested on: A498; test: Cytotoxicity against human A498 cells assessed as cell growth at 10 uM after 48 hrs by SRB assay relative to untreated control; format: functional; conditions: A498, 48 h, read-out: Activity; how it was run: as §2
[8] = tested on: T47D; test: Cytotoxicity against human T47D cells assessed as cell growth at 10 uM after 48 hrs by SRB assay relative to untreated control; format: functional; conditions: read-out: Activity
How it was run: (§3)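 NCI-60 single-dose screen. Compounds were added to the cultures at 10 μM and incubated for 48 h. The end point was sulforhodamine B protein staining read spectrophotometrically. Growth is reported as percent of untreated control cells.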

[9] = tested on: SK-MEL-28; test: Cytotoxicity against human SK-MEL-28 cells assessed as cell growth at 10 uM after 48 hrs by SRB assay relative to untreated control; format: functional; conditions: SK-MEL-28, 48 h, read-out: Activity; how it was run: as §3
[10] = tested on: NCI-H23; test: Cytotoxicity against human NCI-H23 cells assessed as cell growth at 10 uM after 48 hrs by SRB assay relative to untreated control; format: functional; conditions: NCI-H23, 48 h, read-out: Activity; how it was run: as §1
[11] = tested on: SN12C; test: Cytotoxicity against human SN12C cells assessed as cell growth at 10 uM after 48 hrs by SRB assay relative to untreated control; format: functional; conditions: read-out: Activity; how it was run: as §3
[12] = tested on: SK-MEL-2; test: Cytotoxicity against human SK-MEL-2 cells assessed as cell growth at 10 uM after 48 hrs by SRB assay relative to untreated control; format: functional; conditions: SK-MEL-2, 48 h, read-out: Activity; how it was run: as §1
[13] = tested on: HCC 2998; test: Cytotoxicity against human HCC2998 cells assessed as cell growth at 10 uM after 48 hrs by SRB assay relative to untreated control; format: functional; conditions: HCC 2998, 48 h, read-out: Activity; how it was run: as §2
[14] = tested on: CCRF-CEM; test: Cytotoxicity against human CCRF-CEM cells assessed as cell growth at 10 uM after 48 hrs by SRB assay relative to untreated control; format: functional; conditions: read-out: Activity; how it was run: as §2
[15] = tested on: SK-OV-3; test: Cytotoxicity against human SKOV3 cells assessed as cell growth at 10 uM after 48 hrs by SRB assay relative to untreated control; format: functional; conditions: SK-OV-3, 48 h, read-out: Activity; how it was run: as §3
[16] = tested on: HCT-116; test: Cytotoxicity against human HCT116 cells assessed as cell growth at 10 uM after 48 hrs by SRB assay relative to untreated control; format: functional; conditions: HCT-116, 48 h, read-out: Activity; how it was run: as §2
[17] = tested on: HL-60(TB); test: Cytotoxicity against human HL-60(TB) cells assessed as cell growth at 10 uM after 48 hrs by SRB assay relative to untreated control; format: functional; conditions: HL-60, 48 h, read-out: Activity
How it was run: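 NCI-60 human tumour cell line panel; a single 10 µM concentration was added to the cultures and incubated 48 h. Endpoint was sulforhodamine B protein-binding dye read spectrophotometrically, with growth reported as percent of untreated control cells.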

[18] = tested on: HOP-62; test: Cytotoxicity against human HOP62 cells assessed as cell growth at 10 uM after 48 hrs by SRB assay relative to untreated control; format: functional; conditions: HOP-62, 48 h, read-out: Activity; how it was run: as §2
[19] = tested on: A549; test: Cytotoxicity against human A549 cells assessed as cell growth at 10 uM after 48 hrs by SRB assay relative to untreated control; format: functional; conditions: A549, 48 h, read-out: Activity; how it was run: as §2
[20] = tested on: SF-268; test: Cytotoxicity against human SF268 cells assessed as cell growth at 10 uM after 48 hrs by SRB assay relative to untreated control; format: functional; conditions: SF-268, 48 h, read-out: Activity; how it was run: as §1
[21] = tested on: SF-539; test: Cytotoxicity against human SF539 cells assessed as cell growth at 10 uM after 48 hrs by SRB assay relative to untreated control; format: functional; conditions: SF-539, 48 h, read-out: Activity; how it was run: as §1
[22] = tested on: TK-10; test: Cytotoxicity against human TK10 cells assessed as cell growth at 10 uM after 48 hrs by SRB assay relative to untreated control; format: functional; conditions: TK-10, 48 h, read-out: Activity; how it was run: as §3
[23] = tested on: HOP-92; test: Cytotoxicity against human HOP92 cells assessed as cell growth at 10 uM after 48 hrs by SRB assay relative to untreated control; format: functional; conditions: HOP-92, 48 h, read-out: Activity; how it was run: as §2
[24] = tested on: SK-MEL-5; test: Cytotoxicity against human SK-MEL-5 cells assessed as cell growth at 10 uM after 48 hrs by SRB assay relative to untreated control; format: functional; conditions: SK-MEL-5, 48 h, read-out: Activity; how it was run: as §3
[25] = tested on: Malme-3M; test: Cytotoxicity against human MALME-3M cells assessed as cell growth at 10 uM after 48 hrs by SRB assay relative to untreated control; format: functional; conditions: read-out: Activity; how it was run: as §2
[26] = Cytotoxicity against human OVCAR4 cells assessed as cell growth at 10 uM after 48 hrs by SRB assay relative to untreated control; format: functional; conditions: OVCAR-4, 48 h, read-out: Activity; how it was run: as §1
[27] = tested on: DU-145; test: Cytotoxicity against human DU145 cells assessed as cell growth at 10 uM after 48 hrs by SRB assay relative to untreated control; format: functional; conditions: DU-145, 48 h, read-out: Activity; how it was run: as §2
[28] = Cytotoxicity against human NCI-ADR-RES cells assessed as cell growth at 10 uM after 48 hrs by SRB assay relative to untreated control; format: functional; conditions: read-out: Activity; how it was run: as §1
[29] = tested on: SF-295; test: Cytotoxicity against human SF295 cells assessed as cell growth at 10 uM after 48 hrs by SRB assay relative to untreated control; format: functional; conditions: SF-295, 48 h, read-out: Activity; how it was run: as §1

In the case of `C[C@@H]1NC(c2ccc(N(C)C)cc2)=Nc2nc3ccccn3c2C1=O`, the growth at 10 µM [1] is reported as 94.5%, the growth at 10 µM [2] is reported as 84.9% and the growth at 10 µM [3] is reported as 83.3%. For the same molecule, the inhibition [4] was 55%, the growth at 10 µM [5] was 101% and the growth at 10 µM [6] was 84.8%. The growth at 10 µM [7] was 88.8%, the growth at 10 µM [8] was 80.7% and the growth at 10 µM [9] was 113%. It also gave a growth at 10 µM [10] of 79.8%, a growth at 10 µM [11] of 102% and a growth at 10 µM [12] of 88.6%. It also gave a growth at 10 µM [13] of 103%, a growth at 10 µM [14] of 88.7% and a growth at 10 µM [15] of 91%. It also gave a growth at 10 µM [16] of 101%, a growth at 10 µM [17] of 89.6% and a growth at 10 µM [18] of 74.2%. It also gave a growth at 10 µM [19] of 103%, a growth at 10 µM [20] of 103% and a growth at 10 µM [21] of 92.7%. The growth at 10 µM [22] was 86%, the growth at 10 µM [23] was 33% and the growth at 10 µM [24] was 95.4%. It also gave a growth at 10 µM [25] of 100%, a growth at 10 µM [26] of 91.8% and a growth at 10 µM [27] of 109%. It also gave a growth at 10 µM [28] of 80.3% and a growth at 10 µM [29] of 92.1%.

`C[C@@H]1NC(c2ccc(Br)cc2)=Nc2nc3ccccn3c2C1=O` showed a growth at 10 µM [1] of -13%, a growth at 10 µM [2] of 94% and a growth at 10 µM [3] of 71.3%. For the same molecule, the inhibition [4] was 8%, the growth at 10 µM [5] was 31.8% and the growth at 10 µM [6] was 43.1%. It also gave a growth at 10 µM [7] of 69.9%, a growth at 10 µM [8] of 67.2% and a growth at 10 µM [9] of 66.2%. For the same molecule, the growth at 10 µM [10] was 53.7%, the growth at 10 µM [11] was 91.8% and the growth at 10 µM [12] was 47.4%. For the same molecule, the growth at 10 µM [13] was 69%, the growth at 10 µM [14] was 79.4% and the growth at 10 µM [15] was 72%. The growth at 10 µM [16] was 29.2%, the growth at 10 µM [18] was 55.8% and the growth at 10 µM [19] was 54.7%. The growth at 10 µM [20] was 83.4%, the growth at 10 µM [21] was 74.7% and the growth at 10 µM [22] was 110%. The growth at 10 µM [23] was 59.5%, the growth at 10 µM [24] was 31.9% and the growth at 10 µM [25] was 51.8%. It also gave a growth at 10 µM [26] of 77.5%, a growth at 10 µM [27] of 87.7% and a growth at 10 µM [28] of 39.4%. It also gave a growth at 10 µM [29] of 40.9%.
